Results filed as inconclusive are left out.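 Rule for the calls, unless noted: active = RAM network inhibition above 8.4% in each of two replicates, 3 SD over the compound average; inconclusive = above 8.4% inhibition in only one replicate; inactive = 8.4% inhibition or less in each replicate.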
Key:
[1] = S. cerevisiae growth inhibition in permissive medium (OD615), pilot counter-assay for S. cerevisiae lifespan shortening project, permissive growth control (AID 705;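 active = growth inhibition above 25% in both replicates, a cutoff set 3 SD above the mean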); conditions: OD615, 24 h, at 10 µM, active compounds read high
How it was run: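 System: Engineered DeaD yeast | Buffer or medium: SC raffinose/galactose permissive medium | Doses: 10 µM single dose, 0.25% DMSO | Times: 24 h exposure, 30 °C | Measured by: OD615 turbidity read | Read-out: Yeast growth inhibition indicated by reduced 24 h OD615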

[2] = S. cerevisiae growth inhibition in restrictive medium, OD615, pilot screen, restrictive growth control, yeast lifespan reduction project (AID 706;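 active = growth inhibition above a set limit, 3 SD over mean compound inhibition, in both replicates, cut at about 43% in these data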;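 note: modified DeaD lifespan yeast strain shifted to restrictive glucose medium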); conditions: OD615, 48 h, at 10 µM, active compounds read high
How it was run: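 Assay system: engineered S. cerevisiae DeaD strain; Buffer or medium: CSMM-D glucose medium; Dosing: 10 µM compound, 0.25% DMSO; Times: cell pre-growth 4 h, compound exposure 48 h, 30 °C; Detection: absorbance (optical density) measured at 615 nm.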

[3] = doxorubicin toxicity protection in MRP-1 cells – H69AR cells, CellTiter-Glo, duplicate, MRP-1 activator project, pilot screen (AID 807;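 active = viability increase at or above a cutoff of the median across tested compounds plus 3 SD, cut at about 8.5% in these data, passing the limit was not always enough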;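 note: compound pretreatment 18-22 h then 72 h combined with doxorubicin; 0% = doxorubicin alone and 100% = vehicle without doxorubicin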); conditions: H69AR viability with doxorubicin, CellTiter-Glo luminescence; at 10 µM; active compounds read high
[4] = viability of HCT116 without oncogenic beta-catenin – human colon tumor cells, pilot screen (AID 823;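 active = cell viability at or below a set limit in both duplicate runs, the limit being the all-compound median minus 4 SD, cut at about 23% in these data, passing the limit was not always enough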;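 note: 0% = wells killed by 20 µM Hyamine and 100% = untreated DMSO cell wells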); conditions: HCT116 beta-catenin knockout viability, CellTiter-Glo, 60 h; at 10 µM; active compounds read low
[5] = viability of PTEN-null HCT116 cells – cell-based, HCT116 clonal line, CellTiter-Glo, pilot screen (AID 824;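 active = viability at or below 27.92% in each of two runs, the all-compound median minus 4 SD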;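 note: 0% = 20 µM Hyamine control and 100% = vehicle cell control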); conditions: HCT116 PTEN-deleted viability, 60 h, at 10 µM, active compounds read low
[6] = RAM pathway blockade in budding yeast – dse1pr::URA3 reporter, 5-FOA selection, pilot screen (AID 869;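 active = inhibition over a set limit, the all-compound mean plus 3 SD, in both replicate runs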;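 note: 0% = DMSO wells with no growth and 100% = 10 µM 1-NA-PP1 with full growth; RAM network block rescues cells from 5-FOA so hits raise OD615 growth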); conditions: S. cerevisiae dse1pr::URA3 5-FOA growth, OD615, 2 d; at 10 µM; active compounds read high; strain carries analog-sensitive mutant Cbk1 kinase
[7] = RAM signaling pathway blockade in yeast – S. cerevisiae, Pdr1DBD-CYC8 efflux-inhibited sensitized strain, primary screen (AID 1298);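 note: 0% = DMSO untreated cells without growth and 100% = 10 µM 1-NA-PP1 full growth; higher means more yeast growth rescued from 5-FOA killing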; conditions: S. cerevisiae cbk1-as DSE1-URA3 strain, 5-FOA growth OD615, 2 d; at 50 µM; active compounds read high

CCOc1cc(C2NC(=O)NC(O)(C(F)(F)F)C2C(=O)c2ccc(Cl)cc2)ccc1O (configuration not stated)
inactive: growth inhibition [1] -3.6% | growth inhibition [2] -4.53% | viability increase [3] -1.34% | viability [4] 86.7% | viability [5] 94.3% | inhibition [6] 1.62% | RAM network inhibition [7] -0.26%

CCOC(=O)COc1cccc2c(=O)n(CC(=O)N3CCN(C(=O)OCC)CC3)ccc12
inactive: growth inhibition [1] -4.37% | growth inhibition [2] -7.13% | viability increase [3] -2.1% | viability [4] 104% | viability [5] 96.1% | inhibition [6] 1.04% | RAM network inhibition [7] 4.18%

CCOc1ccc2nc(N3CCC(C(=O)N4CCN(c5ccccn5)CC4)CC3)sc2c1
inactive: growth inhibition [1] -4.53% | growth inhibition [2] -8.55% | viability increase [3] -6.17% | viability [4] 50.9% | viability [5] 55.7% | inhibition [6] -0.605% | RAM network inhibition [7] 2.36%

CC1CCCCN1CCNC(=O)c1cnn2ccccc12 (configuration not stated)
inactive: growth inhibition [1] -12.7% | growth inhibition [2] -9.32% | viability increase [3] -1.7% | viability [4] 101% | viability [5] 91.6% | inhibition [6] 2.58% | RAM network inhibition [7] 0.01%

O=C(CSc1ccc2nnc(-c3ccc(F)cc3)n2n1)N1CCOCC1
inactive: growth inhibition [1] -5.25% | growth inhibition [2] -2.17% | viability increase [3] -2.97% | viability [4] 105% | viability [5] 96.6% | inhibition [6] 0.08% | RAM network inhibition [7] 0.47%

CC(C)Sc1nc(-c2cccs2)nc2c1c(=O)n(C)c(=O)n2C
inactive: growth inhibition [1] -2.16% | growth inhibition [2] -19% | viability increase [3] -6.85% | viability [4] 77.3% | viability [5] 69.4% | inhibition [6] 1.46% | RAM network inhibition [7] 7.05%

N#CN=C1SCCS1
inactive: growth inhibition [1] -5.58% | growth inhibition [2] -14.9% | viability increase [3] -0.61% | viability [4] 103% | viability [5] 99% | inhibition [6] 1.71% | RAM network inhibition [7] 0.1%

CCCCN1C(=O)C2C(c3ccc(OC)cc3O)NC(CC(C)C)(C(=O)O)C2C1=O (configuration not stated)
inactive: growth inhibition [1] -7.45% | growth inhibition [2] -8.79% | viability increase [3] 0.44% | viability [4] 97.7% | viability [5] 92.7% | inhibition [6] 0.895% | RAM network inhibition [7] 0.99%

CCCCNC(=O)CS(=O)Cc1nc(-c2cccs2)oc1C (configuration not stated)
inactive: growth inhibition [1] -3.47% | growth inhibition [2] 21.5% | viability increase [3] -0.37% | viability [4] 97.6% | viability [5] 95.7% | inhibition [6] 1.57% | RAM network inhibition [7] 0.54%

Cc1ccccc1C(=O)N1CCC(C(=O)Nc2cccc(F)c2)CC1
inactive: growth inhibition [1] -7.2% | growth inhibition [2] -1.04% | viability increase [3] -0.02% | viability [4] 98.1% | viability [5] 82.7% | inhibition [6] 1.3% | RAM network inhibition [7] 3.22%

Nc1nc(Nc2ccccc2Br)nc(C(F)(F)F)n1
inactive: growth inhibition [1] -3.56% | growth inhibition [2] 4.02% | viability increase [3] 0.23% | viability [4] 104% | viability [5] 93.4% | inhibition [6] 1.84% | RAM network inhibition [7] 0.72%

Cc1c(C(=O)OCC2CCCO2)[nH]c2c1C(=O)CC(c1ccc(N(C)C)cc1)C2 (configuration not stated)
inactive: growth inhibition [1] -4.14% | growth inhibition [2] 3.2% | viability increase [3] -0.25% | viability [4] 67.7% | viability [5] 71.5% | inhibition [6] 1.09% | RAM network inhibition [7] 6.62%

COc1ccc(OC)c2sc(NC(=O)C3=COCCO3)nc12
inactive: growth inhibition [1] -14.8% | growth inhibition [2] 0.525% | viability increase [3] -2.76% | viability [4] 93% | viability [5] 90.9% | inhibition [6] 0.98% | RAM network inhibition [7] 3.16%

CCOC(=O)CN1CC23C=CC(O2)C(C(=O)O)C3C1=O (configuration not stated)
inactive: growth inhibition [1] 2.83% | growth inhibition [2] -3.85% | viability increase [3] 0.14% | viability [4] 103% | viability [5] 107% | inhibition [6] 0.73% | RAM network inhibition [7] 4%

CCCCN(C(=O)NC(=O)Nc1nc2ccc(OC)cc2s1)S(C)(=O)=O
inactive: growth inhibition [1] -2.28% | growth inhibition [2] -3.95% | viability increase [3] -0.44% | viability [4] 92.6% | viability [5] 103% | inhibition [6] -0.04% | RAM network inhibition [7] 1.09%

C=C(C)Cn1c(CNC(C)=O)nc2ccccc21
inactive: growth inhibition [1] -12.2% | growth inhibition [2] -25.6% | viability increase [3] -0.52% | viability [4] 108% | viability [5] 94.3% | inhibition [6] 0.645% | RAM network inhibition [7] 3.9%

COc1cc2c(cc1OC)C1=C(C#N)CN(CC(=O)O)CN1CC2
inactive: growth inhibition [1] -0.125% | growth inhibition [2] 11.3% | viability increase [3] -4.43% | viability [4] 106% | viability [5] 96% | inhibition [6] 1.7% | RAM network inhibition [7] 1.9%

Cn1c(=O)oc2cc(S(=O)(=O)NCCN3CCN(c4ccccc4F)CC3)ccc21
inactive: growth inhibition [1] -14.7% | growth inhibition [2] 0.235% | viability increase [3] -2.88% | viability [4] 100% | viability [5] 88.8% | inhibition [6] 0.835% | RAM network inhibition [7] 1.48%

O=C(Cn1c(=O)oc2ccccc21)N1CCN(c2ccc(N3CCOCC3)nn2)CC1
inactive: growth inhibition [1] -0.78% | growth inhibition [2] -14% | viability increase [3] -2.65% | viability [4] 101% | viability [5] 101% | inhibition [6] 1.31% | RAM network inhibition [7] 2.63%

CCCCCN=C(C)c1c(O)c2ccccc2oc1=O
inactive: growth inhibition [1] 1.51% | growth inhibition [2] 1.03% | viability increase [3] 1.19% | viability [4] 94.8% | viability [5] 90.7% | inhibition [6] -0.66% | RAM network inhibition [7] -1.55%

O=C(NCc1ccccn1)c1nnc(Cc2ccc(Cl)cc2)o1
inactive: growth inhibition [1] -1.48% | growth inhibition [2] 2.66% | viability increase [3] 1.55% | viability [4] 108% | viability [5] 103% | inhibition [6] 0.515% | RAM network inhibition [7] -1.46%

CCOC(=O)N1CCC(NC(=O)c2ccc3snnc3c2)CC1
inactive: growth inhibition [1] -6.44% | growth inhibition [2] -4.42% | viability increase [3] -3.44% | viability [4] 98.5% | viability [5] 89.7% | inhibition [6] 0.55% | RAM network inhibition [7] 4.29%

COC(=O)c1ccccc1NC(=O)c1c(O)c2c([nH]c1=O)CCCC2
inactive: growth inhibition [1] -23.1% | growth inhibition [2] -12.7% | viability increase [3] -5.62% | viability [4] 88.3% | viability [5] 93% | inhibition [6] 1.71% | RAM network inhibition [7] 1.65%

CCC(C)[C@@H](C(=O)Nc1ccc2c(c1)OCO2)N1Cc2ccccc2C1=O (some centres not stated)
inactive: growth inhibition [1] -14.7% | growth inhibition [2] -13.5% | viability increase [3] -2.97% | viability [4] 91.5% | viability [5] 75.1% | inhibition [6] 0.51% | RAM network inhibition [7] 4.42%

CCSc1nnc(NC(=O)CCc2ccccc2)s1
inactive: growth inhibition [1] 0.055% | growth inhibition [2] -7.23% | viability increase [3] -1.7% | viability [4] 88.7% | viability [5] 95.1% | inhibition [6] 3.51% | RAM network inhibition [7] 3.66%

O=C(C1CCCCC1)N1CCN(c2ncccn2)CC1
inactive: growth inhibition [1] -3.77% | growth inhibition [2] -0.05% | viability increase [3] 0.21% | viability [4] 101% | viability [5] 102% | inhibition [6] 1.31% | RAM network inhibition [7] 2.41%

O=C(Nc1ccc(Br)cc1)c1cnccn1
inactive: growth inhibition [1] -12.7% | growth inhibition [2] -21.8% | viability increase [3] -0.6% | viability [4] 98.1% | viability [5] 94.4% | inhibition [6] 1.59% | RAM network inhibition [7] 4.87%

COc1ccc(NC(=O)c2cc3ccccn3n2)cc1
inactive: growth inhibition [1] -2.21% | growth inhibition [2] 0.42% | viability increase [3] -0.18% | viability [4] 81% | viability [5] 73.1% | inhibition [6] -0.545% | RAM network inhibition [7] 0.83%

COc1ccc(C)cc1Nc1cc(C)nc2nc(C)nn12
inactive: growth inhibition [1] -8.41% | growth inhibition [2] 1.49% | viability increase [3] -4.98% | viability [4] 64.4% | viability [5] 57.3% | inhibition [6] 1.47% | RAM network inhibition [7] 0.57%

COc1ccc(-c2nnc3ccc(SCC(=O)N4CCOCC4)nn23)cc1
inactive: growth inhibition [1] 3.68% | growth inhibition [2] 30.1% | viability increase [3] -2.73% | viability [4] 99.6% | viability [5] 105% | inhibition [6] 0.96% | RAM network inhibition [7] 0.73%

CCCC(=O)NCCCc1nc2ccccc2n1CC
inactive: growth inhibition [1] -7.75% | growth inhibition [2] 0.985% | viability increase [3] 0.81% | viability [4] 100% | viability [5] 101% | inhibition [6] -0.16% | RAM network inhibition [7] 0.58%

CC(C)N(CCc1ccncc1)C(=O)Nc1ccc(F)cc1
inactive: growth inhibition [1] 0.1% | growth inhibition [2] -7.37% | viability increase [3] -2.27% | viability [4] 102% | viability [5] 96.8% | inhibition [6] 1.21% | RAM network inhibition [7] 5.33%

COC(=O)C(C)NC(=O)C1CCCN1S(=O)(=O)c1cc(C)c(Cl)cc1C (configuration not stated)
inactive: growth inhibition [1] -5.19% | growth inhibition [2] -6.72% | viability increase [3] -1.54% | viability [4] 93.8% | viability [5] 94.9% | inhibition [6] 0.935% | RAM network inhibition [7] 0.4%

Cc1ccc(N(CC(=O)NC2CCC(C)CC2)S(=O)(=O)c2cccnc2)cc1 (configuration not stated)
inactive: growth inhibition [1] 4.48% | growth inhibition [2] 8.91% | viability increase [3] 0.07% | viability [4] 98.3% | viability [5] 98.1% | inhibition [6] 1.15% | RAM network inhibition [7] -1.86%

NC(=O)CSc1nnc(Cn2c(=O)sc3ccccc32)n1-c1ccccc1
inactive: growth inhibition [1] -6.81% | growth inhibition [2] -0.84% | viability increase [3] -0.83% | viability [4] 98.5% | viability [5] 96.8% | inhibition [6] 2.02% | RAM network inhibition [7] 2.47%

CCCCCn1c(SCCOCC)nc2c1c(=O)[nH]c(=O)n2C
inactive: growth inhibition [1] -10.1% | growth inhibition [2] -15.6% | viability increase [3] -0.61% | viability [4] 96.2% | viability [5] 97.2% | inhibition [6] 1.75% | RAM network inhibition [7] 4.65%
